In paper PMC7980362 (Proceedings of the National Academy of Sciences of the …, 2021):
Where two headings read alike, the source gives them in different places.

Legend:
M. mazei Connectase = assay: Time course of the Connectase reaction with one primary substrate; format: biochemical; settings: 0.9 µM M. mazei Connectase, 3.7 µM Ub-(5)KDPGA(10), 37 °C
Procedure, shortened: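 M. mazei Connectase-His6 incubated with His6-Ub-(5)KDPGA(10) primary substrate only, no secondary substrate. Buffer: 50 mM acetate/MES/Hepes, 150 mM NaCl, 50 mM KCl, 5 mM TCEP, pH 7.0. Time points were stopped with 2% SDS and run on Coomassie-stained 12% gels.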

LPETG and GGG substrates = settings: cited from earlier work
[1] = tested on: ubiquitin ligation substrates (Ub-(5)KDPGA(15)/PGA(15)-Ub; Ub-[…]/GGG-Ub); format: biochemical
[2] = tested on: Ub-(5)KDPGA(15) and PGA(15)-Ub substrates; assay: Reaction rates of M. mazei Connectase at different temperatures; format: biochemical
Procedure, shortened: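 His6-Ub-(5)KDPGA(15) and PGA(15)-Ub-His6, each 6.25 µM, incubated with M. mazei Connectase-His6 at 400× lower concentration, at 25 °C, 37 °C or 50 °C. Buffer: 50 mM acetate/MES/Hepes, 150 mM NaCl, 50 mM KCl, 5 mM TCEP, pH 7.0. Time points were stopped with 2% SDS and run on Coomassie-stained 12% gels. Bands were quantified to give rates.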

B1: Ub-(5)KDPGA(10): C. subterraneum ubiquitin fused C-terminally to M. mazei MtrA residues 148 to 167 (protein)
chain: MHHHHHHGSMKIKIVPAVGGGSPLELEVAPNATVGAVRTKVCAMKKLPPDTTRLTYKGRALKDTETLESLGVADGDKFVLITRTVGGRELASKDPGAFDADPLVVEI
For B1, the “fraction of substrate modified (conjugate with Connectase) at any time” value (M. mazei Connectase) was about 7%.

B2: SrtA: S. aureus Sortase A without membrane anchor, reference ligase (protein)
chain: MRGSHHHHHHGSQAKPQIPKDKSKVAGYIEIPDADIKEPVYPGPATPEQLNRGVSFAEENESLDDQNISIAGHTFIDRPNYQFTNLKAAKKGSMVYFKVGNETRKYKMTSIRDVKPTDVEVLDEQKGKDKQLTLITCDDYNEKTGVWEKRKIFVATEVK
For B2, the “kcat Ligation/kcat Hydrolysis” value (LPETG and GGG substrates) is given as “≈ 3.3”.

B3: SrtA5*: evolved SrtA pentamutant with significantly increased activity (protein)
chain: MQAKPQIPKDKSKVAGYIEIPDADIKEPVYPGPATREQLNRGVSFAEENESLDDQNISIAGHTFIDRPNYQFTNLKAAKKGSMVYFKVGNETRKYKMTSIRNVKPTAVEVLDEQKGKDKQLTLITCDDYNEETGVWETRKIFVATEVKLEHHHHHH
In the case of B3, the “ligase activity of SrtA5* compared with SrtA” value ([1]; Ub-GGSLPETGGG and GGG-Ub substrates, 37 °C) is given as about 100 x, the Km (LPETG and GGG substrates; read-out: KM GGG) is given as 4700 µM and the Km (LPETG and GGG substrates; read-out: KM LPETG) is given as 170 µM.

B4: M. mazei Connectase: sequence-specific protein ligase, monomeric homolog of 20S proteasome subunits from Methanosarcina mazei (protein)
chain: MTLVIAFIGKNGAVMAGDMREITFEGEKPDREKLEKELYSGSIVTDEEMQKKAEEFGVKITVADCKEKVSERNGVLVGEVSSAEGGVVKKRRLYASAGNFAIAELINTEMTLTSQGKGSNFIAFGNEFTKQVANKCFKDNWTKKSNLQDAVKILILCMETVARKTASVSKQFMIVQTASNADVLKVVEKDRNC
modifications: left off: Strep, C-terminal, kept
For B4, the “ligase activity of Connectase relative to optimized SrtA5*” value ([1]; 100 µM substrates each, Connectase 50 °C, Sortase 37 °C) was over 40 x, the ligation yield ([1]; protein-protein ligation of two ubiquitin molecules, equimolar substrates) was about 50% and the “temperature of maximum activity” value [2] was 50 °C.
